Bounds are passed on as bounds.

Data set [1] in a line: PK after sc injection in mice. Particulars: male, Crl:CD1 (ICR), mouse, plasma, 100 nmol/kg. The format is in vivo. The essentials: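 Male ICR mice, 6 weeks old, n = 3, given a single sc injection: test compound at 100 or 300 nmol/kg, or liraglutide at 100 nmol/kg. Tail-vein plasma sampled at 0–144 h (0, 12, 24, 48, 72, 96, 120, 144 h) and stored at −80 °C. Active GLP-1 ELISA with a four-parameter logistic fit. Bioavailability from sc and iv dosing run in parallel.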

Data set [2] is described as follows: PK after iv injection in mice. Particulars: iv 1 mg/kg, GLP-1 ELISA, T1/2 elim unavailable. It is filed as in vivo. A digest of the protocol:
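Male ICR mice, 6 weeks old, n = 3, given a single iv injection: 1 mg/kg as GLP-1 peptide-equivalent weight for screening, or 300 nmol/kg. Tail-vein blood taken at 0, 12, 24, 48, 72, 96, 120 and 144 h; plasma stored at −80 °C. Active GLP-1 ELISA with a four-parameter logistic standard curve. Half-life computed; mean of three measurements.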
For orientation: An ELISA detects its analyte on a solid surface through an enzyme-linked reagent.

The conditions of data set [3]: iv; cited from earlier work.
For data set [4] the following is noted: nonhuman primate; cited from earlier work.

Usually MRT stands for the average time that molecules of a dose stay in the body. Take `CCCCCCCCCCCCCCCC(=O)N[C@@H](CCC(=O)NCCCC[C@H](NC(=O)[C@H](C)NC(=O)[C@H](C)NC(=O)[C@H](CCC(N)=O)NC(=O)CNC(=O)[C@H](CCC(=O)O)NC(=O)[C@H](CC(C)C)NC(=O)[C@H](Cc1ccc(O)cc1)NC(=O)[C@H](CO)NC(=O)[C@H](CO)NC(=O)[C@@H](NC(=O)[C@H](CC(=O)O)NC(=O)[C@H](CO)NC(=O)[C@@H](NC(=O)[C@H](Cc1ccccc1)NC(=O)[C@@H](NC(=O)CNC(=O)[C@H](CCC(=O)O)NC(=O)[C@H](C)NC(=O)[C@@H](N)Cc1cnc[nH]1)[C@@H](C)O)[C@@H](C)O)C(C)C)C(=O)N[C@@H](CCC(=O)O)C(=O)N[C@@H](Cc1ccccc1)C(=O)N[C@H](C(=O)N[C@@H](C)C(=O)N[C@@H](Cc1c[nH]c2ccccc12)C(=O)N[C@@H](CC(C)C)C(=O)N[C@H](C(=O)N[C@@H](CCCNC(=N)N)C(=O)NCC(=O)N[C@@H](CCCNC(=N)N)C(=O)NCC(=O)O)C(C)C)[C@@H](C)CC)C(=O)O` [liraglutide, reference compound]: the MRT in data set [1] came to 15.5 h. Moreover, the “plasma immunoreactive GLP-1 level at 48 h after iv injection” value in data set [2] is “below the detection limit”. On to Glucagon-like peptide-1 [GLP-1], for which the “half-life (T1/2 elim) injected intravenously” value in data set [3] is recorded as not above 2 min.

B1: 99 kDa HPN-conjugated G-CSF: 99 kDa heparosan-conjugated G-CSF, ref 39 (conjugate, UniProt P09919 31-207, looked up)
Granulocyte …: TPLGPASSLPQSFLLKCLEQVRKIQGDGAALQEKLVSECATYKLCHPEELVLLGHSLGIPWAPLSSCPSQALQLAGCLSQLHSGLFLYQGLLQALEGISPELGPTLDTLQLDVADFATTIWQQMEELGMAPALQPTQGAMPAFASAFQRRAGGVLVASHLQSFLEVSYRVLRHLAQP
modifications: 99 kDa heparosan conjugate
Consider B1, for which the T1/2 elim in data set [4] is on record as 8 days.

(Values after PMC6044901 (ACS Omega, 2018).)
